# Experimental data published in ChEMBL document CHEMBL1121524, “Studies of hypolipidemic agents. 1. Synthesis and hypolipidemic activities of alkoxycinnamic acid derivatives” (1980).
# Species on record: Rattus norvegicus
# Assay: Hypolipidemic activity expressed as percentage decrease in triglyceride in rat, at dosage of 50 mg for 7 days
# Format: functional
# In short: (§1)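 Male Sprague-Dawley rats, 4 weeks old, kept on CE-2 chow for at least 1 week, then grouped (generally five per group). Compound was mixed into CE-2 powder and fed ad libitum for the stated period; controls received plain CE-2 powder. Diet level is given as mg/100 g (mg%), about equal to mg/kg/day. Total serum triglyceride was measured by the Ryan and Rasho method and reported as percent depression versus control group mean. Significance was p < 0.05.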
row,SMILES,Decrease [%]
1,CCCCCCCCCCCCCCOc1ccc(/C=C(\C)C(=O)OCC(COC(=O)c2cccnc2)OC(=O)c2cccnc2)cc1 (stereo unspecified),17
2,CCCCCCCCCCCCCCOc1cccc(/C=C(\C)C(=O)O)c1,-11
3,CCCCCCCCCCCCCCOc1ccc(/C(C)=C/C(=O)O)cc1,41
4,CCCCCCCCCCCCOc1ccc(/C=C/C(=O)OCCCl)cc1,46
5,CCCCCCCCCCCCCCCCCCOc1ccc(/C=C/C(=O)O)cc1,9
6,CCCCCCCCCCCCOc1ccc(/C=C(\C)C(=O)OCC2COC(C)(C)O2)cc1 (stereo unspecified),41
7,CCCCCCCCCCCCCCOc1ccc(/C=C/C(=O)O)cc1,0
8,CCCCCCCCOc1ccc(/C=C/C(=O)OCCOC(=O)/C=C/c2ccc(OCCCCCCCC)cc2)cc1,9
9,CCCCCCCCCCCCCCOc1ccc(/C=C/C(=O)OCCO)cc1,24
10,CCCCCCCCCCCCOc1ccc(/C=C(\C)C(=O)OCc2cccnc2)cc1,60
11,CCCCCCCCCCCCCCOc1ccc(/C=C(\C)C(=O)OCC2COC(C)(C)O2)cc1 (stereo unspecified),2
12,C/C(=C\c1ccc(-c2ccc(Cl)cc2)cc1)C(=O)OCC(O)CO (stereo unspecified),18
13,CCCCCCCCCCCCCOc1ccc(/C=C(\C)C(=O)O)cc1,-4
14,CCCCCCCCCCCCOc1ccc(/C=C/C(=O)OCC(O)CO)cc1 (stereo unspecified),38
15,CCCCCCCCCCCCOc1ccc(/C=C/C(=O)O)cc1,52
16,CCCCCCCCCCCCCCCCCCOc1ccc(/C=C/C(=O)OCCCCl)cc1,3
17,CCCCCCCCCCOc1ccc(/C=C(\C)C(=O)OCC(O)CO)cc1 (stereo unspecified),52
18,CCCCCCCCCCCCCOc1ccc(/C=C(\C)C(=O)OCC(O)CO)cc1 (stereo unspecified),53
19,CCCCCCCCCCCCCCOc1ccc(/C=C(\C)C(=O)OC)cc1,44
20,CCCCCCCCCCOc1ccc(/C=C/C(=O)O)cc1,18
21,CCCCCCCCCCCCCCOc1ccc(/C=C(\C)C(=O)OCC(O)COC(=O)c2cccnc2)cc1 (stereo unspecified),33
22,CCCCCCCCCCCCOc1ccc(/C=C(\C)C(=O)OCCCl)cc1,42
23,C=C(C)C(=O)OCCOC(=O)/C=C/c1ccc(OCCCCCCCCCCCC)cc1,34
24,C=C(C)C(=O)OCCOC(=O)/C=C/c1ccc(OCCCC)cc1,17
25,CCCCCCCCCCCCCCCCCCOc1ccc(/C=C(\C)C(=O)OCCCCl)cc1,11
26,CCCCCCCCCCCCCCCCCCOc1ccc(/C=C(\C)C(=O)OCCCO)cc1,14

row,SMILES,Decrease [%]
1,C/C(=C\c1ccc(-c2ccccc2)cc1)C(=O)OCC(O)CO (stereo unspecified),-17
2,CCCCCCCCCCCCCCCCOC(=O)/C=C/c1ccc(OCCCCCCCCCCCCCCCC)cc1,27
3,CCCCCCCCCCOc1ccc(/C=C/C(=O)OCC(O)CO)cc1 (stereo unspecified),14
4,CCCCCCCCCCCCCCCCOc1ccc(/C=C(\C)C(=O)OCC2COC(C)(C)O2)cc1 (stereo unspecified),3
5,CCCCCCCCOc1ccc(/C=C(\C)C(=O)OCC(O)CO)cc1 (stereo unspecified),21
6,CCCCCCCCCCCCCCCCOc1ccc(/C=C/C(=O)OCC(COC(=O)CCC)OC(=O)CCC)cc1 (stereo unspecified),36
7,CCCCCCCCCCCCCCOc1ccc(/C=C(\C)C(=O)OCCOC(=O)/C(C)=C/c2ccc(OCCCCCCCCCCCCCC)cc2)cc1,-9
8,CCCCCCCCOc1ccc(/C=C(\C)C(=O)OCc2ccccc2)cc1,18
9,CCCCCCCCCCCCCCCCCCOc1ccc(/C=C(\C)C(=O)OCC(O)CO)cc1 (stereo unspecified),3
10,CCCCCCCCCCCCCCOc1ccc(/C=C(\C)C(=O)OCC(O)COC(=O)/C(C)=C/c2ccc(OCCCCCCCCCCCCCC)cc2)cc1 (stereo unspecified),6
11,CCCCCCCCCCCCOc1ccc(/C=C(\C)C(=O)OCC(COC(=O)c2ccccc2)OC(=O)c2ccccc2)cc1 (stereo unspecified),47
12,CCCCCCCCCCCCCCOc1ccc(/C=C(\C)C(=O)OCC(COC(C)=O)OC(C)=O)cc1 (stereo unspecified),41
13,CCCCCCCCCCCCCCOc1ccc(/C=C/C(=O)OCC(O)CO)cc1 (stereo unspecified),24
14,CCCCCCCCCCCCCCOc1ccc(/C=C(\C)C(=O)OC(CO)CO)cc1,38
15,CCCCCCCCCCOc1ccc(/C=C(\C)C(=O)O)cc1,43
16,CCCCCCCCCCCCCCOc1ccc(/C=C/C(=O)OCCCl)cc1,-1
17,CCCCCCCCOc1ccc(/C=C(\C)C(=O)O)cc1,8
18,CCCCCCCCCCCCCCOc1ccccc1/C=C(\C)C(=O)O,7
19,CCCCCCCCCCCCCCCCOc1ccc(/C=C(\C)C(=O)Oc2ccccc2)cc1,46
20,CCCCCCCCCCCCCCCCCCOc1ccc(/C=C(\C)C(=O)O)cc1,-54
21,CCCCCCCCCCCCOc1ccc(/C=C(\C)C(=O)OCCS(=O)(=O)[O-])cc1.[Na+],63
22,CCCCCCCCCCCCCCCCOc1ccc(/C=C(\C)C(=O)OCC(COC(=O)/C(C)=C/c2ccc(OCCCCCCCCCCCCCCCC)cc2)OC(=O)/C(C)=C/c2ccc(OCCCCCCCCCCCCCCCC)cc2)cc1 (stereo unspecified),9
23,C=C(C)C(=O)OCCOC(=O)/C(C)=C/c1ccc(OCCCCCCCCCCCC)cc1,43
24,CCCCCCCCCCCCCCOc1ccc(/C=C(\C)C(=O)OCCN(C)C)cc1.Cl,35
25,CCCCCCCCCCCCCCOc1ccc(/C=C(\C)C(=O)OCC(O)CO)cc1 (stereo in doubt; 98),9

# Tested on: Rattus norvegicus
# Assay: In vivo hypolipidemic activity, expressed as percent decrease in Triglyceride in rat, at dosage of 100 mg for 7 days.
# Format: functional
# In short: as §1
row,SMILES,Decrease [%]
1,CCCCCCCCCCCCCCCCOc1ccc(/C=C/C(=O)OCCBr)cc1,6
2,C=C(C)C(=O)OCCOC(=O)/C=C(\C)c1ccc(OCCCCCCCCCCCCCCCC)cc1,12

# Species on record: Rattus norvegicus
# Assay: Hypolipidemic activity, expressed as percent decrease in serum cholesterol in rat, at dosage of 100 mg for 7 days by Zak et al method
# Format: functional
# In short: as §1, with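 “cholesterol” for “triglyceride”, “Zak et al.” for “Ryan and Rasho”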
row,SMILES,Decrease [%]
1,CCCCCCCCOc1ccc(/C=C/C(=O)OCCCl)cc1,5
2,CCCCCCCCCCCCCCCCOc1ccc(/C=C/C(=O)OCCBr)cc1,7
3,COc1ccc(/C=C/C(=O)OCCCl)cc1,0
4,C=CC(=O)OCCOC(=O)/C=C/c1ccc(OCCCCCCCCCCCCCCCC)cc1,6
5,C=C(C)C(=O)OCCOC(=O)/C=C(\C)c1ccc(OCCCCCCCCCCCCCCCC)cc1,11
6,C=COC(=O)/C=C/c1ccc(OCCCCCCCC)cc1,-6
7,O=C(/C=C/c1ccc(OCc2ccccc2)cc1)OCCCl,-3

# Species on record: Rattus norvegicus
# Assay: Tested for the hypolipidemic activity, expressed as percent decrease in serum cholesterol in rat, at dosage of 50 mg for 7 days
# Format: functional
# In short: as §1, with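 “cholesterol” for “triglyceride”, “Zak et al.” for “Ryan and Rasho”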
row,SMILES,Decrease [%]
1,CCCCCCCCCCCCCCOc1ccc(/C=C(\C)C(=O)OCC(COC(=O)c2cccnc2)OC(=O)c2cccnc2)cc1 (stereo unspecified),7
2,CCCCCCCCCCCCCCOc1cccc(/C=C(\C)C(=O)O)c1,-1
3,CCCCCCCCCCCCCCOc1ccc(/C(C)=C/C(=O)O)cc1,5
4,CCCCCCCCCCCCOc1ccc(/C=C/C(=O)OCCCl)cc1,16
5,CCCCCCCCCCCCCCCCCCOc1ccc(/C=C/C(=O)O)cc1,0
6,CCCCCCCCCCCCOc1ccc(/C=C(\C)C(=O)OCC2COC(C)(C)O2)cc1 (stereo unspecified),16
7,CCCCCCCCCCCCCCOc1ccc(/C=C/C(=O)O)cc1,7
8,CCCCCCCCOc1ccc(/C=C/C(=O)OCCOC(=O)/C=C/c2ccc(OCCCCCCCC)cc2)cc1,4
9,CCCCCCCCCCCCCCOc1ccc(/C=C/C(=O)OCCO)cc1,10
10,CCCCCCCCCCCCOc1ccc(/C=C(\C)C(=O)OCc2cccnc2)cc1,24
11,CCCCCCCCCCCCCCOc1ccc(/C=C(\C)C(=O)OCC2COC(C)(C)O2)cc1 (stereo unspecified),9
12,C/C(=C\c1ccc(-c2ccc(Cl)cc2)cc1)C(=O)OCC(O)CO (stereo unspecified),11
13,CCCCCCCCCCCCCOc1ccc(/C=C(\C)C(=O)O)cc1,13
14,CCCCCCCCCCCCOc1ccc(/C=C/C(=O)OCC(O)CO)cc1 (stereo unspecified),17
15,CCCCCCCCCCCCOc1ccc(/C=C/C(=O)O)cc1,15
16,CCCCCCCCCCCCCCCCCCOc1ccc(/C=C/C(=O)OCCCCl)cc1,9
17,CCCCCCCCCCOc1ccc(/C=C(\C)C(=O)OCC(O)CO)cc1 (stereo unspecified),10
18,CCCCCCCCCCCCCOc1ccc(/C=C(\C)C(=O)OCC(O)CO)cc1 (stereo unspecified),30
19,CCCCCCCCCCCCCCOc1ccc(/C=C(\C)C(=O)OC)cc1,10
20,CCCCCCCCCCOc1ccc(/C=C/C(=O)O)cc1,9
21,CCCCCCCCCCCCCCOc1ccc(/C=C(\C)C(=O)OCC(O)COC(=O)c2cccnc2)cc1 (stereo unspecified),4
22,CCCCCCCCCCCCOc1ccc(/C=C(\C)C(=O)OCCCl)cc1,21
23,C=C(C)C(=O)OCCOC(=O)/C=C/c1ccc(OCCCCCCCCCCCC)cc1,13
24,C=C(C)C(=O)OCCOC(=O)/C=C/c1ccc(OCCCC)cc1,9
25,CCCCCCCCCCCCCCCCCCOc1ccc(/C=C(\C)C(=O)OCCCCl)cc1,0
26,CCCCCCCCCCCCCCCCCCOc1ccc(/C=C(\C)C(=O)OCCCO)cc1,13

row,SMILES,Decrease [%]
1,C/C(=C\c1ccc(-c2ccccc2)cc1)C(=O)OCC(O)CO (stereo unspecified),16
2,CCCCCCCCCCCCCCCCOC(=O)/C=C/c1ccc(OCCCCCCCCCCCCCCCC)cc1,11
3,CCCCCCCCCCOc1ccc(/C=C/C(=O)OCC(O)CO)cc1 (stereo unspecified),-3
4,CCCCCCCCCCCCCCCCOc1ccc(/C=C(\C)C(=O)OCC2COC(C)(C)O2)cc1 (stereo unspecified),1
5,CCCCCCCCOc1ccc(/C=C(\C)C(=O)OCC(O)CO)cc1 (stereo unspecified),8
6,CCCCCCCCCCCCCCCCOc1ccc(/C=C/C(=O)OCC(COC(=O)CCC)OC(=O)CCC)cc1 (stereo unspecified),8
7,CCCCCCCCCCCCCCOc1ccc(/C=C(\C)C(=O)OCCOC(=O)/C(C)=C/c2ccc(OCCCCCCCCCCCCCC)cc2)cc1,-1
8,CCCCCCCCOc1ccc(/C=C(\C)C(=O)OCc2ccccc2)cc1,5
9,CCCCCCCCCCCCCCCCCCOc1ccc(/C=C(\C)C(=O)OCC(O)CO)cc1 (stereo unspecified),-1
10,CCCCCCCCCCCCCCOc1ccc(/C=C(\C)C(=O)OCC(O)COC(=O)/C(C)=C/c2ccc(OCCCCCCCCCCCCCC)cc2)cc1 (stereo unspecified),6
11,CCCCCCCCCCCCOc1ccc(/C=C(\C)C(=O)OCC(COC(=O)c2ccccc2)OC(=O)c2ccccc2)cc1 (stereo unspecified),3
12,CCCCCCCCCCCCCCOc1ccc(/C=C(\C)C(=O)OCC(COC(C)=O)OC(C)=O)cc1 (stereo unspecified),4
13,CCCCCCCCCCCCCCOc1ccc(/C=C/C(=O)OCC(O)CO)cc1 (stereo unspecified),26
14,CCCCCCCCCCCCCCOc1ccc(/C=C(\C)C(=O)OC(CO)CO)cc1,9
15,CCCCCCCCCCOc1ccc(/C=C(\C)C(=O)O)cc1,16
16,CCCCCCCCCCCCCCOc1ccc(/C=C/C(=O)OCCCl)cc1,11
17,CCCCCCCCOc1ccc(/C=C(\C)C(=O)O)cc1,10
18,CCCCCCCCCCCCCCOc1ccccc1/C=C(\C)C(=O)O,-9
19,CCCCCCCCCCCCCCCCOc1ccc(/C=C(\C)C(=O)Oc2ccccc2)cc1,12
20,CCCCCCCCCCCCCCCCCCOc1ccc(/C=C(\C)C(=O)O)cc1,-12
21,CCCCCCCCCCCCOc1ccc(/C=C(\C)C(=O)OCCS(=O)(=O)[O-])cc1.[Na+],27
22,CCCCCCCCCCCCCCCCOc1ccc(/C=C(\C)C(=O)OCC(COC(=O)/C(C)=C/c2ccc(OCCCCCCCCCCCCCCCC)cc2)OC(=O)/C(C)=C/c2ccc(OCCCCCCCCCCCCCCCC)cc2)cc1 (stereo unspecified),0
23,C=C(C)C(=O)OCCOC(=O)/C(C)=C/c1ccc(OCCCCCCCCCCCC)cc1,17
24,CCCCCCCCCCCCCCOc1ccc(/C=C(\C)C(=O)OCCN(C)C)cc1.Cl,8
25,CCCCCCCCCCCCCCOc1ccc(/C=C(\C)C(=O)OCC(O)CO)cc1 (stereo in doubt; 98),-2
